Series [1] in a line: Prodrug release in human HT-29 cells assessed as increase in NO level by measuring nitrite release at 5 uM incubated for 24 hrs by spectrophotometric analysis. Particulars: ht-29, 24 h. Type of series: ADME, cell-based. In a few lines:
(§1)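 After 24 h culture with 5 µmol/L compound, medium mixed 1:1 with Griess reagent, 10 min 37°C in dark, absorbance 540 nm. Cell-free blank subtracted; nitrite expressed as nmol/mg cell protein. HT29/dx maintained in 200 nmol/L DOXO. Triplicate, mean ± SD (n = 3).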

Series [2] can be described thus: Prodrug release in doxorubicin-resistant human HT-29 cells assessed as increase in NO level by measuring nitrite release at 5 uM incubated for 24 hrs by spectrophotometric analysis. The following applies: ht-29, 24 h. Type of series: ADME, cell-based. In a few lines: as §1
In series [3] the test system is HT-29. Put plainly: Cytotoxicity against doxorubicin-resistant human HT-29 cells assessed as LDH release at 5 uM incubated for 24 hrs. It is filed as functional, cell-based. In a few lines: (§2)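 Extracellular medium spun 12,000 × g 5 min; cells detached, sonicated in 82.3 mmol/L triethanolamine phosphate-HCl pH 7.6. LDH activity read in medium and lysate at 340 nm over 6 min, as µmol NADH oxidized/min/dish; extracellular LDH given as % of total dish activity. Compounds from DMSO stock, 5 µM final, 1% DMSO; controls 1% DMSO. Triplicate, mean ± SD.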
A general note: Release of lactate dehydrogenase indicates damage to the cell membrane.

Series [4] has as its system HT-29. Description: Cytotoxicity against human HT-29 cells assessed as LDH release at 5 uM incubated for 24 hrs. Type of series: functional, cell-based. The procedure, abridged: as §2
The nature of series [5]: Stability of the compound assessed as human serum esterase-mediated compound hydrolysis by measuring half life at 100 uM by RP-HPLC analysis. It is filed as ADME, cell-free. In a few lines: (§3)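 Compound from 10 mM DMSO stock added to human male AB serum preheated to 37 °C, 100 µM final, incubated at 37 ± 0.5 °C. Aliquots deproteinized with acetonitrile/0.1% HCOOH, centrifuged, filtered. Parent and degradation products quantified by RP-HPLC (234 and 480 nm) against 1–100 µM calibration. At least triplicate.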

The subject of series [6] is HT-29. Description: Induction of apoptosis in doxorubicin-resistant human HT29 cells assessed as activation of caspase 3 using DEVD-AMC substrate at 5 uM incubated for 24 hrs by fluorescence based assay. It is filed as functional, cell-based. In a few lines: (§4)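 Cells 24 h in 5 µmol/L compound or fresh medium, lysed in HEPES/KOH buffer pH 7.5. 20 µg lysate incubated 1 h at 37°C with 20 µmol/L LEHD-AMC (caspase 9) or DEVD-AMC (caspase 3) in HEPES/CHAPS/sucrose/DTT buffer pH 7.5. Stopped with ice-cold 0.1% TCA; AMC fluorescence ex 380/em 460 nm, converted to nmol AMC/µg protein via AMC standards. Triplicate.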

Series [7] has as its system HT-29. Put plainly: Induction of apoptosis in human HT29 cells assessed as activation of caspase 3 using DEVD-AMC substrate at 5 uM incubated for 24 hrs by fluorescence based assay. It is filed as functional, cell-based. In a few lines: as §4
Series [8] has as its system HT-29. Description: Induction of apoptosis in doxorubicin-resistant human HT29 cells assessed as activation of caspase 9 using LEHD-AMC substrate at 5 uM incubated for 24 hrs by fluorescence based assay. Type of series: functional, cell-based. The procedure, abridged: as §4
The subject of series [9] is HT-29. Description: Induction of apoptosis in human HT29 cells assessed as activation of caspase 9 using LEHD-AMC substrate at 5 uM incubated for 24 hrs by fluorescence based assay. It is filed as functional, cell-based. In a few lines: as §4
The subject of series [10] is H9c2. Description: Cardiotoxicity against rat H9c2 cells assessed as LDH release at 5 uM incubated for 24 hrs. It is filed as toxicity, cell-based. The following applies: h9c2, 24 h. The procedure, abridged: as §2
Series [11] concerns HT-29. Put plainly: Upregulation of iNOS protein expression in human HT-29 cells. Type of series: functional, cell-based. In a few lines:
(§5)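 HT29 and HT29/dx cells incubated 24 h with compound or fresh medium; lysed in MLB buffer pH 7.5, sonicated, centrifuged 13,000 x g 10 min 4°C; iNOS detected in whole-cell lysate by Western blotting.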

For series [12], the system named is HT-29. Description: Upregulation of iNOS protein expression in doxorubicin-resistant human HT-29 cells. Type of series: functional, cell-based. The procedure, abridged:
as §5

A short description of series [13]: Stability of the compound assessed as human serum esterase-mediated compound hydrolysis by measuring parent compound remaining at 100 uM measured after 24 hrs by RP-HPLC analysis. Particulars: read-out: Stabilty. Type of series: ADME, cell-free. In a few lines: as §3
Series [14] is described as follows: Prodrug release in doxorubicin-resistant human HT-29 cells assessed as increase in NO level by measuring induction of P-glycoprotein nitration in plasma membrane at 5 uM incubated for 24 hrs by western blot analysis. It is filed as cell membranes, Cell membrane. Particulars: ht-29, 24 h. In a few lines: (§6)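 Cells 24 h with 5 µmol/L compound. Plasma-membrane proteins isolated by surface biotinylation, 50 µg run on SDS-PAGE, probed for Pgp with pancadherin loading control; nitration detected by Western blot, peroxidase secondary and chemiluminescence. Representative of three experiments.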

The nature of series [15]: Prodrug release in human HT-29 cells assessed as increase in NO level by measuring induction of P-glycoprotein nitration in plasma membrane at 5 uM incubated for 24 hrs by western blot analysis. It is filed as cell membranes, Cell membrane. The following applies: ht-29, 24 h. In a few lines:
as §6
Background: A western blot detects proteins with antibodies after separation by electrophoresis.

Series [16] in a line: Prodrug release in human HT-29 cells assessed as increase in NO level by measuring plasma membrane associated MRP1/BCRP nitration mediated drug uptake at 5 uM incubated for 24 hrs by spectrofluorometric analysis. Particulars: ht-29, 24 h. It is filed as ADME, cell membranes. The procedure, abridged: (§7)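 Cells 24 h with 5 µmol/L compound; DOXO in whole-cell lysates measured fluorimetrically (ex 475/em 553 nm), cell-free blank subtracted, converted to nmol DOXO/mg protein by calibration curve. Triplicate, mean ± SD.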

Series [17] can be described thus: Prodrug release in doxorubicin-resistant human HT-29 cells assessed as increase in NO level by measuring plasma membrane associated MRP1/BCRP nitration mediated drug uptake at 5 uM incubated for 24 hrs by spectrofluorometric analysis. It is filed as ADME, cell membranes. Particulars: ht-29, 24 h. In a few lines:
as §7

Series [18] can be described thus: Prodrug release in human HT-29 cells assessed as increase in NO level by measuring mitochondria associated MRP1/BCRP/P-gp nitration mediated drug uptake at 5 uM incubated for 24 hrs by spectrofluorometric analysis. Type of series: ADME. Particulars: ht-29, 24 h. The procedure, abridged:
(§8)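 Cells 24 h with 5 µmol/L compound; mitochondrial fractions isolated (porin check by immunoblot), DOXO measured fluorimetrically (ex 475/em 553 nm) with blank subtraction and calibration curve; expressed as nmol DOXO/mg mitochondrial protein. Triplicate, mean ± SD.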

Series [19] can be described thus: Prodrug release in doxorubicin-resistant human HT-29 cells assessed as increase in NO level by measuring mitochondria associated MRP1/BCRP/P-gp nitration mediated drug uptake at 5 uM incubated for 24 hrs by spectrofluorometric analysis. Type of series: ADME. The following applies: ht-29, 24 h. The procedure, abridged:
as §8

Series [20] in a line: Prodrug release in human HT-29 cells assessed as increase in NO level by measuring induction of P-glycoprotein nitration in mitochondria at 5 uM incubated for 24 hrs by western blot analysis. The following applies: ht-29, 24 h. In a few lines: (§9)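 Cells 24 h with 5 µmol/L compound. Mitochondrial extracts, 10 µg protein, run on SDS-PAGE and probed for Pgp, porin as loading control; nitration detected by Western blot with peroxidase secondary and chemiluminescence. Representative of three experiments.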

The nature of series [21]: Prodrug release in doxrubicin-resistant human HT-29 cells assessed as increase in NO level by measuring induction of P-glycoprotein nitration in mitochondria at 5 uM incubated for 24 hrs by western blot analysis. Particulars: ht-29, 24 h. In a few lines:
as §9

We go through two molecules from ChEMBL document CHEMBL4715702, “Overcoming multidrug resistance by targeting mitochondria with NO-donating doxorubicins” (Bioorg Med Chem, 2016).

Calls of active or inactive are those of the source. No cut-off for these calls is given here.

As a reminder, the half-life is how long it takes for the measured level to halve. Consider `COc1cccc2c1C(=O)c1c(O)c3c(c(O)c1C2=O)C[C@@](O)(C(=O)COC(=O)c1ccc(Oc2no[n+]([O-])c2S(=O)(=O)c2ccccc2)cc1)C[C@@H]3O[C@H]1C[C@H](N)[C@H](O)[C@H](C)O1.Cl`, for which the Drug metabolism result in series [1] and in [2] was “Metabolite_Detected” in each case. The outcome in series [3], in series [4], in [6], in series [7], in series [8] and in series [9] was Active. Also, the result in series [11] and in [12] was Active. Also, the half-life at 100 µM in [5] is > 24 h. Moreover, the Activity result in [10] is reported as “Non-Toxic”. The remaining at 24 h, 100 µM in series [13] came out at 73.5%.

Take `COc1cccc2c1C(=O)c1c(O)c3c(c(O)c1C2=O)C[C@@](O)(C(=O)COC(=O)C(C)(C)CO[N+](=O)[O-])C[C@@H]3O[C@H]1C[C@H](N)[C@H](O)[C@H](C)O1.Cl`: the Activity result in [14] was “Not Active”; in [15], “Not Active”; in series [10] it was “Non-Toxic”; in series [20], “Active”; in series [21], “Active”. Besides, the Drug metabolism entry in series [1] and in [2] was “Metabolite_Detected” throughout. Moreover, the Drug uptake result in series [16], in [17], in series [18] and in series [19] was “Active” throughout. Further, the result in series [3], in series [4], in [6], in series [7], in [8] and in [9] was Active. Moreover, the result in series [11] and in series [12] was Active. For the same molecule, the half-life at 100 µM in series [5] is 21.7 h.
